A selection: hits, their analogues and other compounds. The true share with any hit is near 1.7%.
Neddyl block: inhibitors of human cullin neddylation; P61081+Q13564; TR-FRET cullin neddylation, biochemical; inhibition, % at 25 µM; actives 0.58% (n = 360,000); AID 651699; in the data active = inhibition above about 36%
Target sequence (P61081 whole entry, looked up): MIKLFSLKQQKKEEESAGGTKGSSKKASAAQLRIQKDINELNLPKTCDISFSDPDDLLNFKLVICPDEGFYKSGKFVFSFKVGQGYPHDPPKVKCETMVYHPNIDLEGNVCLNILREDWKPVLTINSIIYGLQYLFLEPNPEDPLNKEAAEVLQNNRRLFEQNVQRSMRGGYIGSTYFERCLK
Target sequence (Q13564 whole entry, looked up): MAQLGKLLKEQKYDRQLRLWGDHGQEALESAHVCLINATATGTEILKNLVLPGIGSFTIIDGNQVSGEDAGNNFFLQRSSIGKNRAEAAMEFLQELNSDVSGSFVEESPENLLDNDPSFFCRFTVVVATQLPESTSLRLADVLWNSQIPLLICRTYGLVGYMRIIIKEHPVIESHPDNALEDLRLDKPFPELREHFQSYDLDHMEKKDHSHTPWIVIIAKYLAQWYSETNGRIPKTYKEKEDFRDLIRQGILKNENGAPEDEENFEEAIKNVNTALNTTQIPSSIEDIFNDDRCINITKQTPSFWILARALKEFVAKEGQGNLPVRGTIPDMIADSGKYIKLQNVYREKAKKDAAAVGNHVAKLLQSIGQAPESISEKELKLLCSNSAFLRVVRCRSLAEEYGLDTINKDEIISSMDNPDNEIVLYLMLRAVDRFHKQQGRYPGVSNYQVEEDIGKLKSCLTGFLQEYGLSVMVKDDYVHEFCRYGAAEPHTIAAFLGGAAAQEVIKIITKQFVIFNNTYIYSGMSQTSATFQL
Pemphigus Ab inh: human desmoglein-3 autoantibody binding inhibition; binding (percent of control), % at 10 µM; actives 0.48% (n = 310,000); P32926; DSG3-coupled beads, scFv-anti-DSG3-GFP binding, flow cytometry; stronger effect = lower value;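 active = binding more than 3 SD below its plate's average and above zero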;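 also: hits lower antibody fragment binding to DSG3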
Efflux pump mplx: blocks antifungal efflux pumps in multiplex yeast assay; inhibition, % at 10 µM; AID 485275; S. cerevisiae Candida pump triplex, Nile Red efflux; actives 0.44% (n = 330,000);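 active = plate passing quality check with inhibition over a set limit, or well fluorescence over plate mean plus 4 SD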;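 also: Nile Red retained in pooled yeast measured as flow cytometry median fluorescence; higher means more Nile Red kept so more efflux inhibition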
Arrestin-AP2 inh: human beta-arrestin and AP2 interaction inhibition; actives 0.31% (n = 340,000); FITC-arrestin peptide / GST-AP2 beads, flow cytometry; AP2 beta2 appendage carries R879A mutation; AID 504490; inhibition, % at 10 µM;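 active = inhibition above a set limit, near 3 SD of compounds lacking own fluorescence, cut at about 54% in these data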
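system = GST-tagged AP2 beta2-adaptin appendage (R879A) on 4 µm glutathione beads | reagent = FITC-labelled arrestin peptide probe, 50 nM final | schedule = compound with beads 12 min RT, then probe 1 h RT | signal = HyperCyt-sampled flow cytometry, FL1 channel, ex 488/em 535 nm | read-out = percent response from loss of bead-bound FITC fluorescence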
Cmpd fluor yeast: flagged as fluorescent in efflux inhibitor counter-screen; shares compounds with Efflux pump mplx; S. cerevisiae AD/pABC3, compound fluorescence, flow cytometry; fluorescence ratio to DMSO, % at 10 µM; actives 4% (n = 1,700); AID 588517;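 active = fluorescence ratio to DMSO above its plate's cutoff, the plate mean ratio plus 5 SD, cut at about 210% in these data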;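 also: unstained yeast with no Nile Red so the signal is compound autofluorescence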
Mdr1 pump inh: inhibitors of Candida albicans Mdr1 efflux pump | inhibition, % at 10 µM | shares compounds with Efflux pump mplx | S. cerevisiae AD/CaMDR1, Nile Red efflux, flow cytometry | actives 1% (n = 1,700); in the data active = inhibition above about 26%;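 also: higher means more Nile Red retained so more efflux inhibition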
CaCdr2 efflux inh: inhibitors of Candida albicans Cdr2 efflux pump; shares compounds with Efflux pump mplx; S. cerevisiae AD/CaCDR2, Nile Red retention, flow cytometry; Nile Red retention ratio vs DMSO, % at 10 µM; actives 4% (n = 1,700); in the data active = Nile Red retention ratio vs DMSO above about 190%;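 also: higher ratio means more blocking of Cdr2 efflux of the dye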
CaCdr1 efflux inh: blocks the Candida albicans Cdr1 efflux pump in yeast | inhibition, % at 10 µM | actives 1% (n = 1,700) | AID 588522 | S. cerevisiae AD/CaCDR1, Nile Red efflux, flow cytometry | shares compounds with Efflux pump mplx;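 active = inhibition above the screen-wide mean plus twice its standard deviation, cut at about 32% in these data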
A number is an active result; 0 = inactive; ? = inconclusive; - = no result shown; + = active, no number.

SMILES | Neddyl block | Pemphigus Ab inh | Efflux pump mplx | Arrestin-AP2 inh | Cmpd fluor yeast | Mdr1 pump inh | CaCdr2 efflux inh | CaCdr1 efflux inh
CCOc1ccc(NC(=O)CSc2ncn[nH]2)c([N+](=O)[O-])c1 | 0 | 0 | 18 | - | 0 | 0 | 0 | 0
CC(=O)c1ccc(NS(=O)(=O)Cc2ccc(Cl)cc2)cc1 | 0 | 0 | 0.8 | 0 | 0 | 0 | 0 | 0
COc1ccc(-c2cc(C(=O)NCCN3CCOCC3)c3ccccc3n2)cc1 | - | - | 0 | 0 | 0 | 0 | 0 | 0
CC(=O)Nc1ccccc1OC(C)C(=O)NC(C)c1ccc(F)cc1 (centres undefined) | 0 | - | 5.8 | 0 | 0 | 0 | 0 | 0
CN1CCN(C(=O)/C=C/c2ccc([N+](=O)[O-])cc2)CC1 | 0 | 0 | 12 | 0 | 0 | 0 | 0 | 0
Oc1ccc(Cl)cc1C=Nc1ccc2c3c(cccc13)CC2 | - | 0 | 4.4 | 0 | 0 | 0 | 0 | 0
COc1ccc(C(=O)NCc2nnc(SCC(=O)Nc3nnc(C)s3)o2)cc1 | 0 | 0 | 0 | 0 | - | - | - | -
c1coc(-c2ccc3nncn3c2)c1 | 0 | - | - | - | - | - | - | -
CCSc1cc(N2CCCC2)nc(-c2ccc(F)cc2)n1 | 0 | 0 | 0 | 0 | 0 | 0 | 0 | 0
CCN(CC)c1ccc(/C=C/c2cccc[n+]2C)c(OC)c1 | 0 | 0 | 20.6 | 0 | + | 0 | 0 | 0
N#CC(C(=O)NCc1ccccc1)c1nc2ccccc2nc1N1CCCC1 (centres undefined) | - | 0 | 0.9 | 0 | 0 | 0 | 0 | 0
O=C(Oc1c(-c2ccccc2)c(=O)n2c3c(cccc13)CC2)c1ccco1 | 0 | 0 | 0 | 0 | 0 | 0 | 0 | 0
COc1ccc(NS(=O)(=O)c2cccc(C(=O)N/N=C/c3cn(-c4ccccc4)nc3-c3ccccc3)c2)cc1 | 0 | 0 | 0 | 0 | - | - | - | -
N/C(=N\OC(=O)Cc1cccc2ccccc12)c1ccccn1 | 0 | 0 | 1.2 | 0 | 0 | 0 | 0 | 0
O=C1N=c2ccccc2=C1c1sc(NS(=O)(=O)Cc2ccccc2)nc1O | 0 | 0 | 0.7 | 0 | 0 | 0 | 0 | 0
COc1ccc(NC(=O)/C(C#N)=C/c2ccc(OCc3ccccc3F)cc2)cc1 | 0 | 0 | 6.5 | 0 | 0 | 0 | 0 | 0
O=C(CO/N=C/c1cccc([N+](=O)[O-])c1)NC1CCCCC1 | 0 | 0 | 8.3 | 0 | 0 | 0 | 0 | 0
COc1ccc(C)cc1NC(=O)C1CC(=O)OC12CCCCC2 (centres undefined) | 0 | 0 | 1.3 | 0 | 0 | 0 | 0 | 0
COc1ccc(C(C)=O)cc1CN1C(=O)NC(CC(C)C)C1=O (centres undefined) | 0 | 0 | 0 | 0 | - | - | - | -
COc1ccc(/C=C(\C#N)C(=O)OCC(=O)Nc2ccc(-c3nc4ccc(C)cc4s3)cc2)cc1 | 0 | 0 | 0 | 0 | - | - | - | -
Cc1ccc(C)c(OCc2cc(C(=O)N3CCNC(=O)C3)no2)c1 | 0 | 0 | 0 | 0 | 0 | 0 | 0 | 0
NC(=O)c1nc(-c2ccco2)nc2c1[nH]c(=O)n2-c1ccc(Cl)c(Cl)c1 | 0 | 0 | 1.2 | 0 | 0 | 0 | 0 | 0
Cc1ccc(C(=C2C3C=CC2C2C(=O)NC(=O)C32)c2ccc(C)cc2)cc1 (centres undefined) | 0 | 0 | 0 | 0 | - | - | - | -
CC(C)Cc1nc(C(N)=O)c2[nH]c(=O)n(-c3ccc(F)cc3)c2n1 | 0 | 0 | 0 | 0 | - | - | - | -
CN(c1nc2nonc2nc1NC1CC1)C1CCOC1 (centres undefined) | 0 | 0 | 0 | 0 | - | - | - | -
SMILES | Neddyl block | Pemphigus Ab inh | Efflux pump mplx | Arrestin-AP2 inh | Cmpd fluor yeast | Mdr1 pump inh | CaCdr2 efflux inh | CaCdr1 efflux inh
COc1ccc(S(=O)(=O)N2CCCCC2)cc1NC(=O)c1ccc(CS(C)(=O)=O)cc1 | 0 | ? | 1.1 | 0 | 0 | 0 | 0 | 0
CCOCCCn1c(=N)c(S(=O)(=O)c2ccc(C)cc2)cc2c(=O)n3cc(C)ccc3nc21 | - | - | 1.2 | 0 | 0 | 0 | 0 | 0
CCOC(=O)c1ccc(CSc2nnc(N)s2)cc1 | 0 | - | 1.8 | 0 | 0 | 0 | 0 | 0
COc1ccc2c(c1)c(/C=C/c1cc[n+](C)cc1)cn2C | 0 | 0 | 16 | 0 | + | 0 | 0 | 0
COc1cc(C)ccc1OCC(=O)Nc1nnc(C2CC2)s1 | 0 | - | 0 | 0 | 0 | 0 | 0 | 0
CCCC(=O)Nc1c(-c2cccc(C)c2)c(=O)c2ccccc2n1C | 0 | 0 | 0 | 0 | - | - | - | -

Source: PubChem BioAssay (several laboratories)
